Bioassay records as filed in PubChem.
An excerpt weighted towards active compounds, which were near 2.4% of everything screened.
SIAE primary – human SIAE inhibition, primary screen. Q9HAT2. inhibition, % at 9.66 µM. SIAE FP-Rh probe binding, fluorescence polarization. actives 0.69% (n = 370,000);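 active = inhibition above a cutoff: mean of compounds within the control limits plus 3 SD of those, cut at about 17% in these data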;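 note: 0% = plate median of compound wells and 100% = probe without SIAE protein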
Target sequence (Q9HAT2 whole entry, looked up): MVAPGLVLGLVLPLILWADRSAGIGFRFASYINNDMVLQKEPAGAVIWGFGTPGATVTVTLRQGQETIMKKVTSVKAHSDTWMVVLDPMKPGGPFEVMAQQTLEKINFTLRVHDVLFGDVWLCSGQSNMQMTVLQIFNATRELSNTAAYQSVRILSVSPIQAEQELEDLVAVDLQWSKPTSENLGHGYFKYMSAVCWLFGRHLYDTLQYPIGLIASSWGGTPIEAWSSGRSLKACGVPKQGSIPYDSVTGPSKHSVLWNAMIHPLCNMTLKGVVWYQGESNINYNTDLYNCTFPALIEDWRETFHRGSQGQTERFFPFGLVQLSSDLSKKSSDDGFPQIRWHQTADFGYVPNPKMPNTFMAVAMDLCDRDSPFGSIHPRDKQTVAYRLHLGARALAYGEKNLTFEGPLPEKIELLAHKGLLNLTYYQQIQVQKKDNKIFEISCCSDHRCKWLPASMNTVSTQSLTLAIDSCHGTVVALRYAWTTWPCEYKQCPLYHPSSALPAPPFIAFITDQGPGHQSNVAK
TDP2 inh – TDP2 (human) inhibition, absorbance primary screen; O95551; recombinant TDP2, T5PNP hydrolysis, p-nitrophenol absorbance 415 nm; inhibition, % at 12.8 µM; actives 0.34% (n = 370,000); AID 720702;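 active = inhibition above the mean of all tested compounds plus 3 SD, set per campaign, cut at about 25% in these data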;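 note: 0% = DMSO with enzyme and 100% = buffer with substrate but no TDP2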
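Evaluation: % inhibition relative to enzyme-containing and enzyme-free wells. Material: recombinant human TDP2. Benchmarks: enzyme-free and DMSO wells. Timing: enzyme reaction with compound for 2 h at 37 °C. Compound dosing: 12.8 µM only. Measured by: p-Nitrophenol epi absorbance. Reagent: T5PNP substrate at 5 mM, a TopII-DNA adduct mimic. Replication: single well per compound.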
Apaf1 inhib – blocks human Apaf-1 apoptosome activity. AID 489030. actives 0.71% (n = 330,000). reconstituted apoptosome caspase-3 activity, DEVD-Rh110 fluorescence. inhibition, % at 20 µM; active = inhibition of at least 40% at 20 µM;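 note: plate controls were DMSO wells for no effect and DEVD-CHO caspase inhibitor wells for full effect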
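Material: reconstituted apoptosome with Apaf-1, cytochrome c, caspase-9, procaspase-3, dATP / Buffer or medium: pH 7.5 Hepes buffer with CHAPS, BSA, DTT / Also added: cytochrome c with DEVD-Rh110 / Schedule: compound with Apaf-1, dATP, procaspase-3 30 min, then 50 min reaction, room temperature / Technique: rhodamine 110 fluorescence at Ex 480/Em 540 nm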
TCR CD3 inh – inhibitors of human TCR-CD3 interaction | TAMRA-labeled TCR probe fluorescence, biochemical | inhibition, % at 9.4 µM | actives 0.37% (n = 360,000);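 note: recombinant mutant TCR 2C K166C tagged with TAMRA read by polarization; 0% = receptor in buffer alone and 100% = receptor with positive control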
PAD4 FP inh – blocks human protein arginine deiminase 4. Q9UM07. recombinant PAD4, RCA probe fluorescence polarization. inhibition, % at 6.36 µM. actives 0.41% (n = 330,000). AID 485272;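 active = percent inhibition above a cutoff equal to the mean of all tested compounds plus 3 SD, cut at about 15% in these data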;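 note: 0% = PAD4 with RCA probe and DMSO and 100% = probe without PAD4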
GSTO1 inh – GSTO1 inhibition, counter-screen for RBBP9 inhibitors. P78417. recombinant GSTO1, activity-based probe fluorescence polarization. inhibition, % at 5.96 µM. actives 1.1% (n = 300,000);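 active = inhibition above the campaign mean inhibition plus 3 SD, cut at about 35% in these data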;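 note: 0% = GSTO1-1 with DMSO and 100% = wells lacking GSTO1-1 enzyme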
Target sequence (P78417 whole entry, looked up): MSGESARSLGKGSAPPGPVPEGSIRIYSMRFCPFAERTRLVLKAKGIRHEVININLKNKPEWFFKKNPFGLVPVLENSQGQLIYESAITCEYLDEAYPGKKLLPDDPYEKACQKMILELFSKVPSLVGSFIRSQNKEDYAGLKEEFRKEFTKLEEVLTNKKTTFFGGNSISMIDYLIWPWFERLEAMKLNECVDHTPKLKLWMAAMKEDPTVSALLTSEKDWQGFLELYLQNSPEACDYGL
PAD4 FP conf – confirmation of human PAD4 inhibitors | shares compounds with PAD4 FP inh | recombinant PAD4, RCA probe fluorescence polarization | inhibition, % at 6.36 µM | actives 28% (n = 1,200) | AID 488796;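 active = mean inhibition across replicates above the hit cutoff set by the earlier primary screen, cut at about 15% in these data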;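 note: inhibitors block active-site labeling by the probe so polarization falls; 0% = PAD4 with probe and DMSO and 100% = probe without PAD4 enzyme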
Apaf-1 inh conf2 – Apaf-1 inhibition, single-dose confirmed | shares compounds with Apaf1 inhib | reconstituted apoptosome, caspase-3 DEVD-Rh110 fluorescence | inhibition, % at 20 µM | actives 25% (n = 1,800);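 active = mean inhibition of at least 40% at 20 µM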;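 note: plate controls were DMSO wells for no effect and DEVD-CHO caspase inhibitor control wells for full effect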
Rh110 quench – Rh110 signal interference in Apaf-1 inhibitor counter-screen; Rh110 fluorescence interference, quenched caspase reaction; AID 504615; shares compounds with Apaf1 inhib; activation (fluorescence interference), % at 20 µM; 1,800 tested, under 10 active;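 active = signal rise of 40% or more at 20 µM, treated as a fluorescence artifact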
Apaf1 inh interf – counter-screen for Apaf-1 inhibitors: fluorescence interference, dose response. shares compounds with Apaf1 inhib. fluorescence interference counterscreen, Apaf-1 assay format. IC50, µM. 460 tested, under 10 active; call rule not given here
BSA TAMRA ctr – interferes with TAMRA-BSA probe, flagging TCR-CD3 hits. TAMRA-labeled BSA probe fluorescence counterscreen. actives 10% (n = 1,200). inhibition, % at 9.4 µM. shares compounds with TCR CD3 inh. AID 652035; in the data active = inhibition above about 23%;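 note: 0% = buffer low control and 100% = reference high control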
TCR-CD3 inh conf – TCR-CD3 interaction inhibition, confirmation. shares compounds with TCR CD3 inh. TAMRA-labeled TCR probe fluorescence binding assay. inhibition, % at 9.4 µM. actives 48% (n = 1,200). AID 652036
TDP2 confirm – confirmation of human TDP2 inhibitors. shares compounds with TDP2 inh. recombinant human TDP2, absorbance read-out. inhibition, % at 12.8 µM. actives 22% (n = 1,100). AID 743263; in the data active = inhibition above about 25%;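 note: 0% = vehicle with enzyme and 100% = no enzyme buffer only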
* marks the source's active call; other numbers are inactive results; nt = not tested or not shown. Cut-off read from the data, not from the text of the source, unless noted: active = inhibition above about 19%; inactive = the rest.

SMILES | SIAE primary | TDP2 inh | Apaf1 inhib | TCR CD3 inh | PAD4 FP inh | GSTO1 inh | Apaf-1 inh conf2 | Rh110 quench | others
CCOC(=O)CNC(=O)N1Cc2cc(Br)ccc2-n2nncc2C1 | 2 | -1 | nt | 36* | nt | nt | nt | nt | BSA TAMRA ctr=-2;TCR-CD3 inh conf=4
O=C(N/N=C/c1c(O)n(CCc2ccccc2)c(=O)[nH]c1=O)c1ccncc1 | 0 | 4 | nt | 8 | -1 | 3 | nt | nt
COc1ccc(-c2nn(CCC#N)cc2C(=O)Nc2ccccc2Br)cc1 | -2 | 6 | 5 | 5 | 1 | 3 | nt | nt
C=C1N2CCC(CC2)C1(O)c1ccccc1C (stereo unspecified) | 3 | -1 | 0 | 0 | -8 | 1 | nt | nt
C[CH2][Hg][S]c1ccccc1C(=O)O | 9 | 0 | 21 | -1 | 38* | 19 | nt | nt | PAD4 FP conf=50*
CCCCn1c(NS(=O)(=O)c2ccc(C)cc2)c(C(=O)OCC)c2nc3ccccc3nc21 | 3 | 71* | 90* | 6 | 66* | 82* | 27 | 7 | PAD4 FP conf=-3;TDP2 confirm=36*
Cc1cc(C)cc(N2C(=O)NC(=O)/C(=C\c3cccn3-c3ccccc3)C2=O)c1 | -4 | 8 | 3 | 2 | -24 | 13 | nt | nt
O=c1cccc2n1CC1CC2CN(Cc2cccc(Cl)c2Cl)C1 (stereo unspecified) | 13 | -3 | 8 | -6 | 4 | 0 | nt | nt
COC1=C(C)C(=O)C2=C(C1=O)C(CO)N1C(C#N)C3CC4C(C1C2N1CCOC41)N3C (stereo unspecified) | 9 | 4 | nt | 7 | nt | nt | nt | nt
COC(=O)C1=C(c2ccc(OCc3ccccc3)cc2)C[C@@H]2CC[C@H]1N2C(=O)NC1CCN(Cc2ccccc2)CC1 | nt | nt | 58* | nt | -3 | nt | 23 | 10
CCn1nc(/C=C/c2ccccc2)nc2c(=O)n(C)c(=O)nc1-2 | 4 | 79* | 99* | 1 | nt | nt | 100* | 9 | Apaf1 inh interf=>100
COc1ccc(N2C(=O)NC(=O)/C(=C\c3ccc([N+](=O)[O-])s3)C2=O)cc1 | -65 | -10 | 32 | -54 | -44 | 32 | nt | nt
CCCCNC(=O)c1c(N)n(Cc2ccc3c(c2)OCO3)c2nc3ccccc3nc12 | -2 | 19 | 95* | -2 | -1 | 20 | 31 | 5
O=[N+]([O-])c1ccccc1-c1cc(-c2ccccc2)cc(-c2ccccc2)[n+]1Cc1ccccc1Cl | 6 | -1 | 53* | -7 | -8 | 2 | 20 | 9
COP(=O)(NC(=O)C(Cl)(Cl)Cl)OC | -3 | 12 | -9 | 2 | 0 | 13 | nt | nt
NC(=O)Cn1cc(C=C2C(=O)NC(=O)NC2=O)c2ccccc21 | -6 | 17 | 2 | -1 | nt | nt | nt | nt
CCCn1ncc(CN2CCCC(C(=O)c3cccc(OC)c3)C2)c1C (stereo unspecified) | 10 | 5 | -2 | 1 | -5 | 7 | nt | nt
Cn1c(=O)[nH]c2nncnc2c1=O | 2 | 23 | 68* | 0 | -15 | 29 | 68* | -2 | Apaf1 inh interf=>100
COc1ccc(C(=O)Cn2c(NCCCl)nc3ccccc32)cc1 | 2 | 7 | -331 | 2 | 2 | 20 | nt | nt
COc1ccc(Br)cc1CNCCc1ccc2c(c1)OCO2 | -4 | 10 | -4 | -1 | 3 | 2 | nt | nt
O=C(COC(=O)c1ccc(O)cc1)Nc1ccc(Cl)cc1C(=O)c1ccccc1 | -20 | -7 | 14 | 7 | 1 | -2 | nt | nt
O=[N+]([O-])c1ccc(NC2CCCC2)c2ccncc12 | nt | nt | 42* | nt | -13 | 2 | 15 | 2
CC(C)NC(=O)Cn1cc(C(=O)c2ccccc2)c2ccccc21 | -5 | -19 | -11 | -7 | nt | nt | nt | nt
NC(N)=N/N=C/c1cn(-c2ccccc2)nc1-c1cccs1 | -2 | -18 | 41* | -10 | -10 | -26 | 14 | 15
CNC1(c2ccc(F)cc2)CCCCC1 | 0 | -7 | nt | 2 | nt | nt | nt | nt
SMILES | SIAE primary | TDP2 inh | Apaf1 inhib | TCR CD3 inh | PAD4 FP inh | GSTO1 inh | Apaf-1 inh conf2 | Rh110 quench | others
C[n+]1c(-c2ccccc2)sc2ccccc21 | -7 | 6 | -5 | 7 | 15* | 3 | nt | nt | PAD4 FP conf=6
O=[N+]([O-])c1ccc(NC2CCN(Cc3ccccc3)CC2)c2ccncc12 | 2 | 7 | 74* | -8 | -16 | -2 | 21 | 9
CCC(C)N1C(=O)NC(=O)C2(Cc3c(ccc4ccccc34)N(C)C2)C1=O (stereo unspecified) | 4 | 5 | 65* | 3 | -4 | 19 | 30 | 4
COc1ccc(N2C(=O)NC(=O)/C(=C/c3ccc([N+](=O)[O-])s3)C2=O)cc1 | -40 | -6 | 26 | -56 | -9 | 30 | nt | nt
C=CCn1c(O)c(C(C)=Nc2ccc(N(CC)CC)cc2)c(=O)[nH]c1=O | 2 | 2 | 27 | 2 | 19* | 14 | nt | nt | PAD4 FP conf=-7
COc1cc(C(c2c(C)[nH]n(-c3ccccc3)c2=O)c2c(C)[nH]n(-c3ccccc3)c2=O)cc(OC)c1OC | 8 | 90* | 92* | 3 | 69* | 79* | 62* | -3 | PAD4 FP conf=4;Apaf1 inh interf=>100;TDP2 confirm=56*
CCOc1cccc(OCC)c2c(C)[n+](CC3CCCO3)c(C)c1-2 (stereo unspecified) | nt | nt | 9 | nt | 15* | 29 | nt | nt | PAD4 FP conf=-6
Cc1cccc(-n2c(-c3cccs3)nc3ccccc3c2=O)c1 | -8 | 0 | 11 | -1 | 1 | 2 | nt | nt
COc1ccc(OCC#CCN2CCNCC2)cc1 | 1 | 31* | -3 | -1 | -2 | -1 | nt | nt | TDP2 confirm=2
COc1ccc(-n2nc(C(=O)NCC(=O)N3CCC4(CC3)OCCO4)c3ccccc3c2=O)cc1Cl | -1 | -15 | 6 | 1 | -5 | 5 | nt | nt
COCCOC(=O)c1c(N)n(Cc2ccccc2)c2nc3ccccc3nc12 | -4 | -1 | 83* | -1 | -27 | 28 | 15 | 2
